Assay outcomes (PubChem)
A selection: hits, their analogues and other compounds. The true share with any hit is near 1.5%.
EBI2 block = antagonists of human EBI2 receptor | inhibition, % at 5 µM | 360,000 compounds, 0.81% hits | P32249 | EBI2 beta-arrestin recruitment, luminescence, 7a,25-OHC stimulated | AID 651636; in the data active = inhibition above about 38%;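 also: enzyme fragment complementation signal reports receptor beta-arrestin coupling in cells; 0% = agonist plus DMSO wells and 100% = wells without agonist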
Target sequence (P32249 whole entry, looked up, the tested form may be a part): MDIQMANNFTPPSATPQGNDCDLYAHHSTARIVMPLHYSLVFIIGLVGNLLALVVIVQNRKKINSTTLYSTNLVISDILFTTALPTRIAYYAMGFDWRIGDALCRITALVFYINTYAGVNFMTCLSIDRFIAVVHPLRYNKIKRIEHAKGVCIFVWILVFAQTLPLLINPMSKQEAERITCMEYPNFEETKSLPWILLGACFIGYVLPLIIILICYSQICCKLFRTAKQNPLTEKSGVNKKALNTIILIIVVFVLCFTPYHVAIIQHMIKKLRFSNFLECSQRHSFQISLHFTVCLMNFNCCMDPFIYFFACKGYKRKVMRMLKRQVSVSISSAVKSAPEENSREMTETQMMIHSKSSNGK
CCR6 antag = antagonists of human CCR6 receptor | 340,000 compounds, 0.49% hits | CHO-K1 CCR6 PathHunter beta-arrestin, luminescence, CCL20-stimulated | P51684 | inhibition, % at 20 µM;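 active = compounds whose inhibition of the agonist-driven luminescence signal at 20 µM reaches about 50%, limit read from the data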;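 also: cells stimulated with CCL20 at 14 nM final; plate controls were DMSO with CCL20 for no effect and DMSO without agonist for full effect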
CXCR6 block = inhibitors of human CXCR6 receptor | O00574 | 360,000 compounds, 0.36% hits | AID 602244 | CHO-K1 PathHunter CXCR6 beta-arrestin, luminescence | inhibition, % at 20 µM; in the data active = inhibition above about 34%, passing the limit was not always enough;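 also: antagonist mode with CXCL16 agonist at 10 nM final; 0% = 10 nM CXCL16 with DMSO and 100% = unstimulated wells without agonist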
Target sequence (O00574 whole entry, looked up): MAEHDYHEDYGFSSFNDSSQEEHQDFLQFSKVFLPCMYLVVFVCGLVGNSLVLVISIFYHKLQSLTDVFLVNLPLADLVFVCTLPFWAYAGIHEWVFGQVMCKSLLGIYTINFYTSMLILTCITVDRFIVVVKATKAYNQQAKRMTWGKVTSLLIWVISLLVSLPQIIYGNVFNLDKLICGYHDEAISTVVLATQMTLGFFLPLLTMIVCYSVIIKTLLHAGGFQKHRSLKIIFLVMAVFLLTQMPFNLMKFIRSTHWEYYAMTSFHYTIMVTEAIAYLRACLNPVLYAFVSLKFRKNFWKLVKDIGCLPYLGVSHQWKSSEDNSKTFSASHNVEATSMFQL
APJ antag = APJ receptor antagonism; P35414; CHO-K1 APJ beta-arrestin complementation, luminescence; inhibition, % at 20 µM; 330,000 compounds, 0.32% hits;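 active = inhibition above about 40% at 20 µM, limit read from the data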;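 also: cells challenged with 10 nM apelin-13 agonist together with compound; plate controls were apelin-13 plus DMSO wells for no effect and DMSO wells lacking apelin-13 for full effect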
APJ ag = activates the human apelin receptor APJ. P35414. CHO-K1 APJ PathHunter beta-arrestin, luminescence; 0% DMSO wells, 100% apelin. activation, % at 20 µM. 330,000 compounds, 0.11% hits. AID 2520;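 active = activation more than six SD over the plate average, tested at 20 µM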;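 also: 0% = DMSO alone and 100% = apelin-13 at 10 nM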
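Assay system: engineered CHO-K1 APJ arrestin reporter cells; Amount: 1000 CHO-K1 reporter cells seeded per well; Dosing: one dose, 20 µM compound, 1% DMSO; Times: compound stimulation 90 min at 25 °C, detection 60 min; Measured by: luminescent beta-gal fragment complementation, chemiluminescent substrate; Read-out: APJ–arrestin association signal; Controls: DMSO vs Apelin-13 10 nM.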
APJ antag conf = confirmation of human APJ apelin receptor antagonists | shares compounds with APJ antag | APJ beta-arrestin recruitment, luminescence, antagonist mode | inhibition, % at 20 µM | 950 compounds, 66% hits | AID 2766; in the data active = inhibition above about 50%
The depositor's hits bear a star; / = not tested or not shown.

SMILES	EBI2 block	CCR6 antag	CXCR6 block	APJ antag	APJ ag	APJ antag conf
COc1cc(NC(=S)Nc2cccc(Cl)c2Cl)c(OC)cc1Cl	1.3	16.1	2.2	3.7	-5.0	/
Nc1cc2c(cc1Cl)-c1ccccc1C2=NO	3.1	3.2	12.1	/	/	/
CC(=O)c1sc(NS(=O)(=O)c2ccc(C)cc2)nc1C	-4.4	-0.8	1.4	52.9*	-1.7	23.2
COc1ccc(C(=O)Nc2ccc(N3CCN(Cc4ccccc4)CC3)cc2)cc1	-7.5	-9.0	-7.3	8.3	-1.5	/
Cc1ccc(C(=O)COC(=O)CN2C(=O)C3C4CCC(C4)C3C2=O)cc1[N+](=O)[O-] (stereo unspecified)	-4.6	49.8	14.5	48.5*	-0.6	35.3
Cc1nnsc1C(=O)NNc1ccc(C(C)(C)C)cc1	16.4	10.4	-4.3	59.1*	-15.4	146.4*
CCn1c(CO)nc2c1c(=O)[nH]c(=O)n2Cc1ccccc1	14.6	63.5*	46.3*	52.6*	-7.5	84.5*
CC(=O)c1ccc(N=Nc2ccc(N)cc2)cc1	9.2	46.6	28.7	46.3*	-5.1	48.8
CN1C(=O)/C(=C2/C=Cc3ccccc3N2CCCS(=O)(=O)O)SC1=S	-0.3	58.0*	37.5	47.1*	-8.5	95.9*
CC(=O)N1CCOc2ccc(S(=O)(=O)N3CCC(C(=O)Nc4ccc(C)cc4)CC3)cc21	-3.1	-2.9	-2.1	14.2	-3.0	/
CC(C)C(NC(=O)c1ccccc1)C(=O)N1CCN(C/C=C/c2ccccc2)CC1 (stereo unspecified)	22.4	2.5	9.3	6.4	-2.3	/
Oc1ccccc1/C=N/Nc1cc(N2CCCC2)nc(N2CCCC2)n1	27.6	34.7	15.7	42.3*	-2.7	41.9
Cc1ccc(N=C2C(=O)Nc3c(C)cccc32)cc1	11.4	58.2*	18.1	42.6*	-8.9	94.7*
COc1ccc(CCN2CC(C(=O)N(C)CCOc3ccccc3)CCC2=O)cc1 (stereo unspecified)	42.0	7.9	-7.1	23.7	0.6	/
C/C(=N\NC(=S)Nc1cccc(C)c1)c1ccccc1	26.3	52.9*	33.4	43.5*	-6.4	91.0*
CCCCOc1ccc(C(=O)N/C(=C/C=C/c2ccccc2)C(=O)NCCCO)cc1	2.1	10.3	2.2	15.7	-3.8	/
CCCCN(C(=O)c1ccccc1Cl)C(CC(C)C)c1nc2ccccc2[nH]1 (stereo unspecified)	0.0	/	5.0	/	/	/
CCCCNC(=O)C1(C)CCCCCN1Cc1cccc2c(OC)cc(C(=O)OCC)cc12 (stereo unspecified)	3.4	/	21.4	/	/	/
COc1cc(/C=C2\SC(=S)N(NC(=O)c3ccc(O)c(OC)c3)C2=O)ccc1O	21.3	57.3*	43.3*	61.4*	-9.7	99.1*
O=[N+]([O-])c1c(Nc2cccc(O)c2)cc(Cl)c2nonc12	92.8*	104.0*	111.2*	94.4*	-6.9	111.3*
Cc1ccc(NCC(=O)c2ccccc2)cc1Cl	23.5	73.0*	49.2*	94.2*	-16.8	100.6*
COc1ccc(C(=O)CNc2ccccc2CO)cc1	4.4	91.5*	17.7	40.1*	-7.8	148.5*
CCOC(=O)[C@]12CCC=C1N(Cc1cccc3ccccc13)C(=O)[C@H](CC(=O)NCCCOC)C2	-4.4	/	-1.1	/	/	/
C/C(CCc1ccccc1)=N\NC(=S)NCCc1ccccc1	28.8	39.5	26.1	5.9	-3.4	/
O=C(NCc1ccco1)c1ccc(Cn2c(=O)c3ccccc3n(Cc3ccc(Cl)cc3)c2=O)cc1	21.6	14.5	14.6	0.6	0.5	/
SMILES	EBI2 block	CCR6 antag	CXCR6 block	APJ antag	APJ ag	APJ antag conf
Cc1cc(C(=O)N2CCC2(C)C(=O)NS(=O)(=O)c2ccccc2Cl)nn1C (stereo unspecified)	7.0	/	0.5	/	/	/
c1ccc(-c2nc3ccccc3[nH]2)cc1	-5.6	9.9	-2.5	-13.1	-0.5	/
O=CNC1(c2ccccc2)CCCCC1	0.1	2.9	-2.6	/	/	/
CC1(C(=O)Nc2ccc3c(c2)OCCO3)CSCC(=O)N1Cc1ccco1 (stereo unspecified)	-6.6	/	/	/	/	/
CCOc1ccc(N=C2C(=O)Nc3ccc(C)c(Br)c32)cc1	10.8	101.7*	73.1*	78.7*	-15.4	145.6*
O=[N+]([O-])c1c(NCCCO)cc(Sc2nc3ccccc3s2)c2nonc12	49.1*	114.7*	96.8*	75.6*	-6.8	117.4*
Cc1ccc(C(=O)COC(=O)CN2C(=O)C3CC=CCC3C2=O)cc1[N+](=O)[O-] (stereo unspecified)	-0.6	27.7	3.0	44.9*	-22.4	79.1*
Cc1cccc2c1NC(=O)C2=Nc1ccc(Cl)cc1	9.2	75.9*	32.2	63.0*	-13.8	93.9*
COc1ccc(Cc2c(C3CCCCC3)nc3c(Cl)cc(C(F)(F)F)cn23)c(C)c1	9.7	/	3.2	/	/	/
COc1cc(/C=C2\SC(=S)N(NC(=O)c3ccccc3OC)C2=O)ccc1O	25.2	66.0*	50.2*	65.9*	-10.8	99.7*
C[C@H](NC(=O)[C@@H]1CCCN1C(=O)[C@@H]1CCCN1C(=O)c1cccc2ccccc12)c1ccccc1	-3.2	/	3.3	/	/	/
O=C1N/C(=C\c2ccccc2)C(O)=C1C=NCc1ccccc1	-1.4	13.0	-2.0	45.4*	0.3	10.1
CN(C(=O)C1CCN(S(=O)(=O)c2cccs2)CC1)c1ccccc1	-3.4	-17.1	5.9	6.6	0.7	/
CC1=NN(c2ccc(C)cc2)C(=O)/C1=C/c1ccc(-c2cc([N+](=O)[O-])ccc2O)o1	6.8	72.5*	41.5*	46.7*	-4.9	92.5*
CCn1cc(S(=O)(=O)Nc2cccnc2)cn1	-4.8	-3.4	-1.0	44.5*	5.5	22.0
COc1ccc(C=NNc2nc3ccccc3s2)cc1	-2.5	-16.3	-3.5	/	/	/
COc1ccccc1C(=O)Nc1ccc(Cc2ccncc2)cc1	1.1	10.6	-14.3	-3.8	/	/
C/C(=N\NC(N)=S)c1ccccc1	-5.5	6.1	4.2	0.4	0.0	/
CCNC(=O)C1(C)CCCN(Cc2cccc3ccccc23)C1 (stereo unspecified)	1.5	/	4.2	/	/	/
Cc1ccc2oc(/N=C(\N)NC(=O)C(C)(C)C)nc2c1	16.0	70.2*	70.9*	54.2*	-11.7	15.3
COc1cc(/C=C2\SC(=S)N(NS(=O)(=O)c3ccccc3)C2=O)ccc1O	-1.5	39.2	34.5	40.8*	-4.6	73.2*
